Results: paper PMC3621463 (Nature Communications, 2012)

Assays:
PIMT = assay: In vitro methylation assay with recombinant GST-PIMT; type: biochemical; conditions: GST-p53 1–82 methylated by GST-PIMT or His-PIMT, followed by NaOH; fluorography
[1] = system: p21 or Bax promoter luciferase; assay: Luciferase assay, p53-dependent transcription; type: cell-based; conditions: H1299 cells, p21-luc or Bax-luc; n=4
p53 = p53 protein level, immunoblot; type: cell-based; conditions: U2OS cells, PIMT siRNA/shRNA or ectopic PIMT expression
p53 ubiquitination = assay: p53 ubiquitination; type: cell-based; conditions: U2OS or H1299 cells, MG132 40 μM
p53-HDM2 interaction = assay: p53-HDM2 co-immunoprecipitation; type: cell-based; conditions: U2OS cells (PIMT siRNA) or H1299 cells (HA-p53, Flag-PIMT)
In short: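 Supernatants were incubated overnight at 4 °C with FLAG-, HA- or p53-antibody agarose and washed twice. Eluates were boiled 5 min, run on 4–12% Bis–Tris gels and immunoblotted with HRP-conjugated primary antibodies using chemiluminescence.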

U2OS cells = assay: Flow cytometry, early apoptosis, adriamycin; type: cell-based; conditions: adriamycin 1 μg ml−1, one day; control cells (control siRNA); n=4
In short: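 U2OS cells were transfected with PIMT or control siRNA. After 2 days they were treated with adriamycin, and apoptotic cells were scored by flow cytometry one day later. At least 10,000 cells were analysed per treatment. Significance was tested by Student's t-test.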

## p53 (amino acids 1–82): N terminus of p53 (amino acids 1–82)
PIMT
  methylation after alkaline treatment: removed upon alkaline treatment

## protein L-isoaspartyl methyltransferase [PIMT]
[1]
  p53-dependent transcription: inhibited the p53-dependent transcription of both reporter genes
p53
  p53 protein level: decreased the p53 protein levels in a dose-dependent manner
p53 ubiquitination
  ubiquitination of p53: increased p53 ubiquitination
p53-HDM2 interaction
  p53-HDM2 interaction: enhanced

## COc1cccc2c1C(=O)c1c(O)c3c(c(O)c1C2=O)C[C@@](O)(C(=O)CO)C[C@@H]3O[C@H]1C[C@H](N)[C@H](O)[C@H](C)O1 [adriamycin]
U2OS cells
  early apoptosis: 19.5%
